From ChEMBL document CHEMBL5370586 (J Nat Prod, 2023)
The source made the active and inactive calls. No cut-off for these calls is given here.

Columns and labels:
PWR-1E [1] = assay: Cytotoxicity against human PWR-1E cells assessed as reduction in cell confluency at 1 to 10 uM incubated for 72 hrs by Hoechst 33342 staining based high-content fluorescence microscopy; type: toxicity; settings: dose 1-10 µM
In short: (§1)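 PWR-1E cells seeded at 2 × 10^3 per well and given CBD at 1, 2 or 10 μM without serum for 72 h. Stained with Hoechst 33342, YO-PRO-1 and PI, then imaged by high-content microscopy. Scored for confluency and for healthy, early and late apoptotic fractions; at least three independent experiments.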

[2] = biological target: T1, Serine/threonine-protein kinase AKT (Homo sapiens) (UniProt P31751+Q9Y243+P31749); assay: Inhibition of AKT phosphorylation in human PC-3 cells at IC50 concentration incubated for 48 hrs by Western blot analysis; type: cell-based
T1 sequence (P31749 whole entry, looked up): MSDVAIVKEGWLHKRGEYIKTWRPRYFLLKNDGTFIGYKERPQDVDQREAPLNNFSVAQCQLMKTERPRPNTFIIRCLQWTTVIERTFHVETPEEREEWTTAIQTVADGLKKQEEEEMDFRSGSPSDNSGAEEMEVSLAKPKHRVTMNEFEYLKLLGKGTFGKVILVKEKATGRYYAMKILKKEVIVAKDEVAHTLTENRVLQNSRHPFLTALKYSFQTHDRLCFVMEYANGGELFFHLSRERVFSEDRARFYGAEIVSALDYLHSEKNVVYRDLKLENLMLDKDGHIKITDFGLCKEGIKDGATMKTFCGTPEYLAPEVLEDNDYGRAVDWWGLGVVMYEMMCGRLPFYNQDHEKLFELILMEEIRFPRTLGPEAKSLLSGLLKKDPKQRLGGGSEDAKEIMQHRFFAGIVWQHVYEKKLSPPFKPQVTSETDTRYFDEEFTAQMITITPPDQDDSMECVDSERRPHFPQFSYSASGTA
T1 sequence (P31751 whole entry, looked up): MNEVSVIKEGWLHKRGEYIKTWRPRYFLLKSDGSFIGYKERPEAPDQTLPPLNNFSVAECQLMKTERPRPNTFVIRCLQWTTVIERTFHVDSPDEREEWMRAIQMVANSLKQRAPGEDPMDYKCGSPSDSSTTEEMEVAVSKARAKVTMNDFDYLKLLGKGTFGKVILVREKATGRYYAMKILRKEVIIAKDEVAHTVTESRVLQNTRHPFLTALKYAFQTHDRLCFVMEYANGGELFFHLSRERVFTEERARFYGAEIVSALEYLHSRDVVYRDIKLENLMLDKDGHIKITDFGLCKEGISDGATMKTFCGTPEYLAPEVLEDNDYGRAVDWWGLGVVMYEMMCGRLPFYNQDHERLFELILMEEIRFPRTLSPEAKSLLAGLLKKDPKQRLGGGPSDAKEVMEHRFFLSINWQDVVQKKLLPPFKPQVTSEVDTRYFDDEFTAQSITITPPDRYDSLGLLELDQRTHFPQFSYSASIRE
T1 sequence (Q9Y243 whole entry, looked up): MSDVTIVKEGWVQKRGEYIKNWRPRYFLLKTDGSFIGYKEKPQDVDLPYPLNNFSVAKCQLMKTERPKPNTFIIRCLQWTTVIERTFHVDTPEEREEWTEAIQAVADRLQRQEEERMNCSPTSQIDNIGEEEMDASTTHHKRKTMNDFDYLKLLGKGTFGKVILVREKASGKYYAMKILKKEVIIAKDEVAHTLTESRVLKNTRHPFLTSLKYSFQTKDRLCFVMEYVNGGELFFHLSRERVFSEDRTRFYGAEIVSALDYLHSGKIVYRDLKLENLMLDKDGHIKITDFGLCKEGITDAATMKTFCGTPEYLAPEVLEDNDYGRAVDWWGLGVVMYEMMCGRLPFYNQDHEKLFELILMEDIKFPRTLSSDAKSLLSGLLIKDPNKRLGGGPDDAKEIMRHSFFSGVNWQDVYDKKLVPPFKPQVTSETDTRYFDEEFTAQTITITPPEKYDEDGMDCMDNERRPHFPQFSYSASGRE
In short: (§2)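 Cells seeded at 5 × 10^4 per well and treated 48 h with an IC50 dose of CBD in DU145 or PC-3. Lysed in ice-cold RIPA with protease/phosphatase inhibitor. 40 μg protein per lane on SDS-PAGE, then PVDF. Probed overnight at 4 °C for phospho-AKT and total AKT, HRP detection. Densitometry normalised to loading control, then to vehicle. Mean ± SD, ≥3 experiments, t-test.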

PC-3 [3] = assay: Antiproliferative activity against human PC-3 cells assessed as reduction in cell colonies incubated for 48 hrs detached and reseeded without compound and measured after 7 days by glutaraldehyde/crystal violet staining based clonogenic assay relative to control; type: functional; set-up: scale not given: the % may be the effect or the level left
In short: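 PC-3 cells left to adhere 24 h, then treated 48 h. Detached and reseeded at 500 cells per well without drug, then grown 7 days at 37 °C, 5% CO2, with medium changed every 2–3 days. Colonies fixed and stained with glutaraldehyde/crystal violet and counted.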

PWR-1E [4] = assay: Induction of apoptosis in human PWR-1E cells assessed as reduction in fraction of healthy cells at 1 to 10 uM incubated for 72 hrs by YO-PRO and propidium iodide staining based high content imaging fluorescence microscopic analysis; type: toxicity, cell-based; settings: dose 1-10 µM; in short: as §1
DU-145 [5] = assay: Induction of cell death in human DU-145 cells assessed as reduction in cell nucleus circularity at 1 to 10 uM measured after 72 hrs by Hoechst 33342 staining based high content imaging fluorescence microscopic analysis; type: functional; settings: dose 1-10 µM
In short: (§3)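 DU145 or PC-3 cells seeded at 2 × 10^3 per well and given CBD at 1, 5 or 10 μM with serum for 72 h; staurosporine as positive control. Stained 30 min with Hoechst 33342 (1:5000), YO-PRO-1 (1:1000) and PI (1:1000). High-content imaging with a 63× water objective. Hoechst gave confluency, nucleus area and circularity; YO-PRO/PI gave healthy, early and late apoptotic fractions.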

DU-145 [6] = assay: Antiproliferative activity against human DU-145 cells assessed as reduction in cell viability incubated for 72 hrs in presence of LPI by MTT assay; type: functional, cell-based
In short: (§4)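 DU145 or PC-3 cells pretreated 1 h with SR141716 (CB1 antagonist), SR144528 (CB2 antagonist), capsazepine (TRPV1 antagonist) or LPI (GPR55 agonist), then given CBD for 72 h. MTT read-out as % of vehicle. Compared with CBD alone by t-test; at least three independent experiments.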

[7] = biological target: T1, Serine/threonine-protein kinase AKT (Homo sapiens); assay: Inhibition of AKT phosphorylation in human DU-145 cells at IC50 concentration incubated for 48 hrs by Western blot analysis relative to control; type: cell-based; in short: as §2
DU-145 [8] = assay: Induction of cell cycle arrest in human DU-145 cells assessed as arrest in G1/S phase by measuring reduction in CDK4 protein expression at IC50 concentration incubated for 48 hrs by Western blotting analysis; type: functional, cell-based
In short: (§5)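 DU145 or PC-3 cells seeded at 5 × 10^4 per well and given CBD for 48 h. Lysed in ice-cold RIPA with protease/phosphatase inhibitor; 40 μg protein per lane, SDS-PAGE, PVDF transfer, milk block. Primary antibodies overnight at 4 °C, then HRP secondary 1 h at room temperature, chemiluminescence. Densitometry normalised to loading control, then to vehicle; at least three experiments.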

DU-145 [9] = assay: Induction of apoptosis in human DU-145 cells assessed as early apoptotic cells at 1 to 10 uM incubated for 72 hrs by YO-PRO and propidium iodide staining based high content imaging fluorescence microscopic analysis; type: functional, cell-based; settings: dose 1-10 µM; in short: as §3
PC-3 [10] = assay: Antiproliferative activity against human PC-3 cells assessed as reduction in cell viability incubated for 72 hrs in presence of SR144528 by MTT assay; type: functional, cell-based; in short: as §4
DU-145 [11] = assay: Antiproliferative activity against human DU-145 cells assessed as reduction in cell viability incubated for 72 hrs in serum deprivation condition by MTT assay; type: functional, cell-based; settings: DU-145, 72 h
In short: (§6)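 Cells seeded at 1 × 10^3 (DU145, PC-3), 6 × 10^3 (LNCaP), 2 × 10^3 (PWR-1E) or 4.5 × 10^3 (RWPE-1) per well and left to adhere 24 h. CBD (0–100 μM) then given for 72 h in serum-free medium. MTT added for 3 h at 37 °C, formazan dissolved in DMSO, absorbance read at 570 nm. Viability is % of vehicle; IC50 by nonlinear regression; at least three independent experiments.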

DU-145 [12] = assay: Antiproliferative activity against human DU-145 cells assessed as reduction in cell viability incubated for 72 hrs in presence of 10% FBS by MTT assay; type: functional, cell-based; settings: DU-145, 72 h
In short: (§7)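 Cells left to adhere 24 h, then exposed to CBD (0–100 μM) for 72 h in medium with 10% FBS. MTT incubation 3 h at 37 °C, DMSO solubilisation, A570. Viability relative to vehicle; IC50 from nonlinear regression; at least three independent experiments.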

PC-3 [13] = assay: Antiproliferative activity against human PC3 cells assessed as reduction in cell viability incubated for 72 hrs in serum deprivation condition by MTT assay; type: functional, cell-based; settings: PC-3, 72 h; in short: as §6
PC-3 [14] = assay: Induction of cell cycle arrest in human PC-3 cells assessed as arrest in G2/M phase by measuring reduction in CDK1 protein expression at IC50 concentration incubated for 48 hrs by Western blotting analysis; type: functional, cell-based; in short: as §5
PC-3 [15] = assay: Antiproliferative activity against human PC-3 cells assessed as reduction in cell viability incubated for 72 hrs in presence of 10% FBS by MTT assay; type: functional, cell-based; settings: PC-3, 72 h; in short: as §7
PC-3 [16] = assay: Induction of cell cycle arrest in human PC-3 cells assessed as arrest in G2/M phase by measuring reduction in CDK7 protein expression at IC50 concentration incubated for 48 hrs by Western blotting analysis; type: functional, cell-based; in short: as §5
PC-3 [17] = assay: Antiproliferative activity against human PC-3 cells assessed as reduction in cell viability incubated for 72 hrs in presence of LPI by MTT assay; type: functional, cell-based; in short: as §4
DU-145 [18] = assay: Induction of cell cycle arrest in human DU-145 cells assessed as arrest in G1/S phase by measuring reduction in CDK2 protein expression at IC50 concentration incubated for 48 hrs by Western blotting analysis; type: functional, cell-based; in short: as §5
PC-3 [19] = assay: Induction of cell death in human PC-3 cells assessed as reduction in cell nucleus circularity at 1 to 10 uM measured after 72 hrs by Hoechst 33342 staining based high content imaging fluorescence microscopic analysis; type: functional; settings: dose 1-10 µM; in short: as §3
DU-145 [20] = assay: Antiproliferative activity against human DU-145 cells assessed as reduction in cell count at IC50 concentration incubated for 48 hrs by flow cytometry analysis; type: functional, cell-based
In short: (§8)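 Six-well seeding at 4 × 10^4 (DU145) or 3 × 10^4 (PC-3) cells per well; CBD for 48 h. Supernatant and trypsinised adherent cells pooled and resuspended in ice-cold PBS. Cells counted by flow cytometry with forward/side scatter gating; at least three independent experiments.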

PC-3 [21] = assay: Induction of cell cycle arrest in human PC-3 cells assessed as arrest in G1/S phase by measuring reduction in CDK2 protein expression at IC50 concentration incubated for 48 hrs by Western blotting analysis; type: functional, cell-based; in short: as §5
PC-3 [22] = assay: Anti-invasive activity against human PC-3 cells assessed as reduction in MMP-9 protein secretion incubated for 48 hrs by ELISA analysis; type: functional, cell-based
LNCaP = assay: Antiproliferative activity against human LNCap cells assessed as reduction in cell viability incubated for 72 hrs in presence of 10% FBS by MTT assay; type: functional, cell-based; in short: as §7
DU-145 [23] = assay: Induction of apoptosis in human DU-145 cells assessed as late apoptotic cells at 1 to 10 uM incubated for 72 hrs by YO-PRO and propidium iodide staining based high content imaging fluorescence microscopic analysis; type: functional, cell-based; settings: dose 1-10 µM; in short: as §3
PC-3 [24] = assay: Induction of cell death in human PC-3 cells assessed as reduction in cell nucleus area at 1 to 10 uM measured after 72 hrs by Hoechst 33342 staining based high content imaging fluorescence microscopic analysis; type: functional; settings: dose 1-10 µM; in short: as §3
DU-145 [25] = assay: Induction of apoptosis in human DU-145 cells at IC50 concentration incubated for 48 hrs by YO-PRO and PI staining based flow cytometry analysis; type: functional, cell-based
In short: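 After 48 h CBD, DU145 (4 × 10^4 per well) or PC-3 (3 × 10^4 per well) supernatant and trypsinised cells pooled. Stained in ice-cold PBS with YO-PRO (1:1000) and propidium iodide (1:1000). Flow cytometry gated live, early apoptotic and late apoptotic cells and DNA fragmentation.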

PC-3 [26] = assay: Antiproliferative activity against human PC-3 cells assessed as reduction in cell count at IC50 concentration incubated for 48 hrs by flow cytometry analysis; type: functional, cell-based; in short: as §8
PWR-1E [27] = assay: Induction of cell death in human PWR-1E cells assessed as reduction in nucleus circularity at 1 to 10 uM incubated for 72 hrs by Hoechst 33342 staining based high-content fluorescence microscopy; type: toxicity; settings: dose 1-10 µM

Q: For `C=C(C)[C@@H]1CCC(C)=C[C@H]1c1c(O)cc(CCCCC)cc1O` [CANNABIDIOL], which Activity (PWR-1E [1]) is on record?
A: Toxic

Q: And the inhibition [2]?
A: inactive

Q: And the Activity (PC-3 [3])?
A: ~25%

Q: And the Activity (PWR-1E [4])?
A: Toxic

Q: And the Activity (DU-145 [5])?
A: inactive

Q: What about the Activity (DU-145 [6]) of the same compound?
A: Active

Q: And the inhibition [7]?
A: 40%

Q: What about the Activity (DU-145 [8]) of the same compound?
A: Active

Q: And the Activity (DU-145 [9])?
A: inactive

Q: And the Activity (PC-3 [10])?
A: Active

Q: What about the IC50 (DU-145 [11]) of the same compound?
A: 1.5 µM

Q: And the IC50 (DU-145 [12])?
A: 12.3 µM

Q: What about the IC50 (PC-3 [13]) of the same compound?
A: 2.9 µM

Q: What about the Activity (PC-3 [14]) of the same compound?
A: Active

Q: And the IC50 (PC-3 [15])?
A: 10.5 µM

Q: And the Activity (PC-3 [16])?
A: inactive

Q: And the Activity (PC-3 [17])?
A: Active

Q: And the Activity (DU-145 [18])?
A: Active

Q: What about the Activity (PC-3 [19]) of the same compound?
A: inactive

Q: What about the Activity (DU-145 [20]) of the same compound?
A: Active

Q: And the Activity (PC-3 [21])?
A: Active

Q: And the Activity (PC-3 [22])?
A: inactive

Q: What about the IC50 (LNCaP) of the same compound?
A: 18 µM

Q: What about the Activity (DU-145 [23]) of the same compound?
A: inactive

Q: And the Activity (PC-3 [24])?
A: inactive

Q: What about the Activity (DU-145 [25]) of the same compound?
A: inactive

Q: What about the Activity (PC-3 [26]) of the same compound?
A: Active

Q: And the Activity (PWR-1E [27])?
A: Toxic
